Measurements: ChEMBL document CHEMBL1145212, “Fluorinated diaryl sulfides as serotonin transporter ligands: synthesis, structure-activity relationship study, and in vivo evaluation of fluorine-18-labeled compounds as PET imaging agents” (J Med Chem, 2005)

What was measured:
Conditions in all cases: tested as the 18F-labelled form
[1] = target: Sodium-dependent serotonin transporter (Rattus norvegicus) (UniProt P31652); assay: Specific binding of [18F]AFA in rat striatum after GBR-12935 treatment; n=3; type: functional, tissue-based
Sequence of Sodium-dependent serotonin transporter (Rattus norvegicus) (P31652 whole entry): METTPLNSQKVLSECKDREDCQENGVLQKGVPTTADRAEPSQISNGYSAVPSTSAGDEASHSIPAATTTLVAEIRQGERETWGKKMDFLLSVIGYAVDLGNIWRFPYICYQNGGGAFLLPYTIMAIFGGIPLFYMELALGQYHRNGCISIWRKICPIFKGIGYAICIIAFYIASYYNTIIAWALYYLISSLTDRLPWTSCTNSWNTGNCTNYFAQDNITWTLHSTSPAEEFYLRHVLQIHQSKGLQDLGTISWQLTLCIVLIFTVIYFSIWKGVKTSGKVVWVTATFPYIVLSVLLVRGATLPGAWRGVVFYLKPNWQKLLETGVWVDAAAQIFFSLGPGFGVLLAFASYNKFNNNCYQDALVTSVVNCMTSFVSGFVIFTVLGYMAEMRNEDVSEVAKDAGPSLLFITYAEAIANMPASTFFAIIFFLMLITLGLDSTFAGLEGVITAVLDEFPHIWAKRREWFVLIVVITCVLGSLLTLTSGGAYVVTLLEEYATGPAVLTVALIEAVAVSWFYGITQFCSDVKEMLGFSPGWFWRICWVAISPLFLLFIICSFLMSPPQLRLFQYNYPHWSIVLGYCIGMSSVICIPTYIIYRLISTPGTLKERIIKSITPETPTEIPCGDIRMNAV
Summary of the method: (§1)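 Rats, three per group, were pretreated iv with blocker at 2 mg/kg in saline, or with saline as control, 10–15 min before tail-vein F-18 radioligand (about 20 µCi). Killed at 60 min and regional %ID/g determined. Specific binding = (region activity − cerebellum activity)/cerebellum activity; mean ± SD.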

[2] = target: Sodium-dependent serotonin transporter (Rattus norvegicus) (UniProt P31652); assay: Specific binding of [18F]AFA in rat thalamus after GBR-12935 treatment; n=3; type: functional, tissue-based; summary of the method: as §1
[3] = target: Sodium-dependent serotonin transporter (Rattus norvegicus) (UniProt P31652); assay: Specific binding of [18F]-AFA in rat striatum after citalopram treatment; n=3; type: functional, tissue-based; summary of the method: as §1
[4] = target: Sodium-dependent serotonin transporter (Rattus norvegicus) (UniProt P31652); assay: Specific binding of [18F]-AFA in rat striatum after nisoxetine treatment; n=3; type: functional, tissue-based; summary of the method: as §1
[5] = target: Sodium-dependent serotonin transporter (Rattus norvegicus) (UniProt P31652); assay: Specific binding of [18F]AFA in rat thalamus after citalopram treatment; n=3; type: functional, tissue-based; summary of the method: as §1
[6] = target: Sodium-dependent serotonin transporter (Rattus norvegicus) (UniProt P31652); assay: Specific binding of [18F]AFA in rat thalamus after nisoxetine treatment; n=3; type: functional, tissue-based; summary of the method: as §1
[7] = target: Sodium-dependent serotonin transporter (Rattus norvegicus) (UniProt P31652); assay: Specific binding of [18F]AFA in rat hippocampus after GBR-12935 treatment; n=3; type: functional, tissue-based; summary of the method: as §1
[8] = target: Sodium-dependent serotonin transporter (Rattus norvegicus) (UniProt P31652); assay: Specific binding of [18F]AFA in rat hypothalamus after GBR-12935 treatment; n=3; type: functional, tissue-based; summary of the method: as §1
[9] = target: Sodium-dependent serotonin transporter (Rattus norvegicus) (UniProt P31652); assay: Specific binding of [18F]AFA in rat hippocampus after citalopram treatment; n=3; type: functional, tissue-based; summary of the method: as §1
[10] = target: Sodium-dependent serotonin transporter (Rattus norvegicus) (UniProt P31652); assay: Specific binding of [18F]AFA in rat hippocampus after nisoxetine treatment; n=3; type: functional, tissue-based; summary of the method: as §1
[11] = target: Sodium-dependent serotonin transporter (Rattus norvegicus) (UniProt P31652); assay: Specific binding of [18F]AFA in rat frontal cortex after GBR-12935 treatment; n=3; type: functional, tissue-based; summary of the method: as §1
[12] = target: Sodium-dependent serotonin transporter (Rattus norvegicus) (UniProt P31652); assay: Specific binding of [18F]AFA in rat hypothalamus after citalopram treatment; n=3; type: functional, tissue-based; summary of the method: as §1
[13] = target: Sodium-dependent serotonin transporter (Rattus norvegicus) (UniProt P31652); assay: Specific binding of [18F]AFA in rat hypothalamus after nisoxetine treatment; n=3; type: functional, tissue-based; summary of the method: as §1
[14] = target: Sodium-dependent serotonin transporter (Rattus norvegicus) (UniProt P31652); assay: Specific binding of [18F]AFA in rat frontal cortex after citalopram treatment; n=3; type: functional, tissue-based; summary of the method: as §1
[15] = target: Sodium-dependent serotonin transporter (Rattus norvegicus) (UniProt P31652); assay: Specific binding of [18F]AFA in rat frontal cortex after nisoxetine treatment; n=3; type: functional, tissue-based; summary of the method: as §1
[16] = target: Sodium-dependent serotonin transporter (Rattus norvegicus) (UniProt P31652); assay: Specific binding in rat hypothalamus at 10 min postinjection in vivo; type: functional, organism-based
Summary of the method: (§2)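 Male Sprague-Dawley rats, n=3 per time point, received about 20 µCi of F-18 radioligand in saline iv by tail vein and were killed at 10–120 min. %ID/g was measured with decay and tail-residual correction. Hypothalamic specific binding = (%ID/g hypothalamus − %ID/g cerebellum)/%ID/g cerebellum; mean ± SD.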

[17] = target: Sodium-dependent serotonin transporter (Rattus norvegicus) (UniProt P31652); assay: Specific binding in rat hypothalamus at 30 min postinjection in vivo; type: functional, organism-based; summary of the method: as §2
[18] = target: Sodium-dependent serotonin transporter (Rattus norvegicus) (UniProt P31652); assay: Specific binding in rat hypothalamus at 60 min postinjection in vivo; type: functional, organism-based; summary of the method: as §2
[19] = target: Sodium-dependent serotonin transporter (Rattus norvegicus) (UniProt P31652); assay: Specific binding in rat hypothalamus at 90 min postinjection in vivo; type: functional, organism-based; summary of the method: as §2
[20] = target: Sodium-dependent serotonin transporter (Rattus norvegicus) (UniProt P31652); assay: Specific binding in rat hypothalamus at 120 min postinjection in vivo; type: functional, organism-based; summary of the method: as §2
Rattus norvegicus [21] = species: Rattus norvegicus; assay: Regional uptake of [18F]AFA in blood of rat pretreated with compound 7d; n=3; type: functional, organism-based
Rattus norvegicus [22] = species: Rattus norvegicus; assay: Regional uptake of [18F]AFA in striatum of rat pretreated with compound 7d; n=3; type: functional, organism-based
Rattus norvegicus [23] = species: Rattus norvegicus; assay: Regional uptake of [18F]AFA in cerebellum of rat pretreated with compound 7d; n=3; type: functional, organism-based
Rattus norvegicus [24] = species: Rattus norvegicus; assay: Regional uptake of [18F]-AFA in blood of rat pretreated with compound GBR-12935; n=3; type: functional, organism-based
Summary of the method: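 Male Sprague-Dawley rats, three per group, received blocker (2 mg/kg iv in saline) or saline only (controls) 10–15 min before about 20 µCi of tail-vein F-18 radioligand. Killed 60 min after tracer. Blood and brain regions weighed and gamma-counted. %ID/g was decay- and tail-corrected; mean ± SD.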

Question: Which Specific binding [1] does the source give for CN(C)Cc1ccccc1Sc1ccc(CF)cc1N here?
Answer: 4.37 %ID/g

Question: What about the Specific binding [2] of the same compound?
Answer: 4.38 %ID/g

Question: What about the Specific binding [3] of the same compound?
Answer: 0.52 %ID/g

Question: What about the Specific binding [4] of the same compound?
Answer: 3.59 %ID/g

Question: And the Specific binding [5]?
Answer: 1.05 %ID/g

Question: And the Specific binding [6]?
Answer: 4.71 %ID/g

Question: And the Specific binding [7]?
Answer: 3.51 %ID/g

Question: And the Specific binding [8]?
Answer: 5.3 %ID/g

Question: And the Specific binding [9]?
Answer: 0.67 %ID/g

Question: And the Specific binding [10]?
Answer: 2.72 %ID/g

Question: And the Specific binding [11]?
Answer: 3.83 %ID/g

Question: What about the Specific binding [12] of the same compound?
Answer: 1.37 %ID/g

Question: And the Specific binding [13]?
Answer: 5.24 %ID/g

Question: And the Specific binding [14]?
Answer: 0.36 %ID/g

Question: What about the Specific binding [15] of the same compound?
Answer: 4.02 %ID/g

Question: What about the Specific binding [16] of the same compound?
Answer: 0.98 %ID/g

Question: What about the Specific binding [17] of the same compound?
Answer: 2.27 %ID/g

Question: What about the Specific binding [18] of the same compound?
Answer: 4.56 %ID/g

Question: And the Specific binding (dimensionless ratio) [19]?
Answer: 5.81

Question: And the Specific binding (dimensionless ratio) [20]?
Answer: 8.37

Question: And the Uptake (Rattus norvegicus [21])?
Answer: 0.11 %ID/g

Question: And the Uptake (Rattus norvegicus [22])?
Answer: 0.14 %ID/g

Question: And the Uptake (Rattus norvegicus [23])?
Answer: 0.09 %ID/g

Question: And the Uptake (Rattus norvegicus [24])?
Answer: 0.11 %ID/g
